Measured values pooled from the literature.
Target: Phosphatidylinositol 3-kinase C2 domain-containing subunit gamma (PIK3C2G, Homo sapiens, UniProt O75747)
Residues used in one study (O75747 1-1486): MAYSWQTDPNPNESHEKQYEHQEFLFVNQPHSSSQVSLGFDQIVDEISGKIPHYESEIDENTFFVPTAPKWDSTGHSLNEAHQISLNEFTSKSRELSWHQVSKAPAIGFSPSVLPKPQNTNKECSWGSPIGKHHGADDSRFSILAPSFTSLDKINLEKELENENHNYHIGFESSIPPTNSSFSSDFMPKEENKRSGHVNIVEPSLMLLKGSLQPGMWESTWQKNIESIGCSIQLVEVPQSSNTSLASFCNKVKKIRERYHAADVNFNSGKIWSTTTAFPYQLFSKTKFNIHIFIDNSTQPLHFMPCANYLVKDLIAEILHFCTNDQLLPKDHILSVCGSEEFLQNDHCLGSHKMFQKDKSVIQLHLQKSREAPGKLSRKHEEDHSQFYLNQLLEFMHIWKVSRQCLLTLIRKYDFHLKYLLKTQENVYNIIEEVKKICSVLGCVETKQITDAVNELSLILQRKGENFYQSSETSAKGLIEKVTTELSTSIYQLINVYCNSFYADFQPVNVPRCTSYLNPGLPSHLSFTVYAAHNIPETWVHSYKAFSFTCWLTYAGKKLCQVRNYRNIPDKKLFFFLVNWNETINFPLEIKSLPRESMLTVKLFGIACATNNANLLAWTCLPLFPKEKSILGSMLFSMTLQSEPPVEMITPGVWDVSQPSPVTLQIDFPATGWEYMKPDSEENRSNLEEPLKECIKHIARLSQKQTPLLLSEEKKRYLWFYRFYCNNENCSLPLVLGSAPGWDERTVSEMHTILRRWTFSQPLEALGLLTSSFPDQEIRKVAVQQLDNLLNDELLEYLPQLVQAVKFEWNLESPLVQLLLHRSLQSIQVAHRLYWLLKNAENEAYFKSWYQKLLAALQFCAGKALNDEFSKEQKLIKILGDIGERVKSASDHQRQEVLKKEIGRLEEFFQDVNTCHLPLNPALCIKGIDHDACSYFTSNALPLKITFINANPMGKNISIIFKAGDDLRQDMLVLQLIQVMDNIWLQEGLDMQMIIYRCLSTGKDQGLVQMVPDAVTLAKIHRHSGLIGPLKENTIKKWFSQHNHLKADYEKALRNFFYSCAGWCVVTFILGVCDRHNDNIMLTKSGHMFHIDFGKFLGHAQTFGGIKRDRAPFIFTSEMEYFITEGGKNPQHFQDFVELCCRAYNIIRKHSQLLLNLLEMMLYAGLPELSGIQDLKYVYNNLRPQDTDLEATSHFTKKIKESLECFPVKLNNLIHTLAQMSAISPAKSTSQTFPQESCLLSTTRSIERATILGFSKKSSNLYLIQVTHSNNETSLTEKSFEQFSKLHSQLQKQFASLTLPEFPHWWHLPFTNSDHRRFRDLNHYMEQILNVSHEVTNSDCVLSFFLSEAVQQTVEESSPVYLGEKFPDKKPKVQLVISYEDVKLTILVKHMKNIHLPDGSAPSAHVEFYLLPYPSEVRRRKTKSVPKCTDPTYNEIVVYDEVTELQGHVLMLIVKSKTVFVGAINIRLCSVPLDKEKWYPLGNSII

`O=C(NCC1CCOCC1)c1n[nH]cc1NC(=O)c1c(F)cccc1F` gave a remaining binding of 100% (binding, competition with immobilised ligand; 1 µM).
`O=C(NCc1ncc(C(F)(F)F)cc1Cl)c1ccc2c(c1)C1(CCS(=O)(=O)CC1)[C@@H](C1CC1)N2S(=O)(=O)c1ccc(F)cc1` gave a remaining binding of 75% (cell-free assay, competition with immobilised ligand; 1 µM).
The remaining binding of `Nc1ncc2c(n1)-c1c([nH]c3ccc(C#CC4CC4)cc13)CCCC2` is reported as 92% (binding, competition with immobilised ligand; 1 µM).
With `C=CC(=O)N1CCC(C(=O)NCC(=O)N2CCN(c3nc(-c4cnc(N)nc4C(F)F)nc(N4CCOCC4)n3)CC2)CC1` the remaining binding was 16% (binding, competition with immobilised ligand; 1 µM).
`CN(C)c1ncc(F)c(-c2cnn3ncccc23)n1` gave a remaining binding of 56% (binding; 1 µM).
For `CCN1CCN(Cc2ccc(C(=O)Nc3ccc(C)c(Oc4ccc5c(c4)CC(=O)N5)c3)cc2C(F)(F)F)CC1`, the remaining binding was 100% (binding, competition with immobilised ligand; 1 µM).
`CN(CCCC(F)(F)F)c1nccc(-c2cnn3ncccc23)n1` has a remaining binding of 100% (binding; 1 µM).
The remaining binding of `CCS(=O)(=O)c1cc2cc(C[C@](O)(CC(C)(C)c3ccc(F)cc3C(N)=O)C(F)(F)F)[nH]c2cn1` is reported as 100% (cell-free assay, competition with immobilised ligand; 1 µM).
For `O=C(c1ccc(Nc2nccc(-c3cc4ccccc4s3)n2)cc1)N1CCC(N2CCCC2)CC1`, the remaining binding was 100% (binding, competition with immobilised ligand; 1 µM).
The remaining binding of `N[C@H]1CCN(c2nccc(-c3cnn4ncccc34)n2)C1` is reported as 100% (binding; 1 µM).
`CNC(=O)c1ccc(Nc2ncc(C(F)(F)F)c(NCc3nccnc3N(C)S(C)(=O)=O)n2)cc1` gave a remaining binding of 92% (cell-free assay, competition with immobilised ligand; 0.1 µM).
`C[C@H]1CCN(c2nccc(-c3cnn4ncccc34)n2)C1` gave a remaining binding of 79% (binding; 1 µM).
`O=C(NCCCN1CCOCC1)c1ccc(Nc2ncc(Cl)c(-c3ccc(Cl)s3)n2)cc1` gave a remaining binding of 100% (binding, competition with immobilised ligand; 1 µM).
The remaining binding of `CCCOc1ccc([C@@H]2[C@@H](C(=O)O)[C@H](c3ccc4c(c3)OCO4)CN2CC(=O)Nc2c(CC)cccc2CC)cc1` is reported as 78% (cell-free assay, competition with immobilised ligand; 1 µM).
With `COc1cnc(Nc2cccc(S(N)(=O)=O)c2)nc1N1CCN(c2ccccc2)CC1` the remaining binding was 79% (binding, competition with immobilised ligand; 1 µM).
`C[C@@H](c1cccc(C#N)c1)n1cc(Cl)cc(C(N)=O)c1=N` has a remaining binding of 84% (cell-free assay, competition with immobilised ligand; 1 µM).
The remaining binding of `COc1ccnn2ncc(-c3ccnc(N(C)C)n3)c12` is reported as 93% (binding; 1 µM).
The remaining binding of `CN(C)C(=O)Cn1cc(-c2nc([C@@](C)(c3ccc(-c4cnc(N)nc4)cc3)C3CC3)no2)cn1` is reported as 66% (cell-free assay, competition with immobilised ligand; 1 µM).
`CNC(=O)[C@@H]1CC[C@@H](n2c(-c3ccc4cnccc4c3)nc3ccc(C(=O)NCc4cccc(C(N)=O)c4)cc32)C1` has a remaining binding of 100% (binding, competition with immobilised ligand; 1 µM).
`O=C(NCCCN1CCOCC1)c1ccc(Nc2nccc(-c3cc4ccccc4s3)n2)cc1` has a remaining binding of 68% (binding, competition with immobilised ligand; 1 µM).
